From ChEMBL document CHEMBL3817731, “Synthesis and investigation of novel benzimidazole derivatives as antifungal agents” (Bioorg Med Chem, 2016)
≈ marks a conversion by molar mass, not a printed value. Calls of active or inactive are those of the source. The rule behind the calls is not given here.

system: Aspergillus nidulans; test: Antifungal activity against Aspergillus nidulans ATCC 38163 after 48 hrs by CLSI M38-A2 method; format: functional; conditions: ATCC 38163, 48 h

With `C#CCOc1ccc(-c2nc3ccc(-c4nc5ccc(N6CCN(CCC)CC6)cc5[nH]4)cc3[nH]2)cc1` as the molecule, how does the MIC read?
Its MIC is over 31.2 µg/mL.

Which MIC does the source give for `CN1CCN(c2ccc3[nH]c(-c4ccc5[nH]c(-c6ccc(O)cc6)nc5c4)nc3c2)CC1` [HOECHST 33258] here?
Its MIC is 1.95 µg/mL (≈ 4.59 µM).

system: Candida albicans; test: Antifungal activity against Candida albicans ATCC MYA-90819 after 48 hrs by CLSI M27-A3 method; format: functional; conditions: ATCC MYA-90819, 48 h

With `C#CCOc1ccc(-c2nc3ccc(-c4nc5ccc(N6CCN(CCC)CC6)cc5[nH]4)cc3[nH]2)cc1` as the molecule, how does the MIC read?
The MIC was over 31.2 µg/mL.

For `CN1CCN(c2ccc3[nH]c(-c4ccc5[nH]c(-c6ccc(O)cc6)nc5c4)nc3c2)CC1` [HOECHST 33258], which MIC is on record?
Its MIC is 7.8 µg/mL (≈ 18.4 µM).

system: not listed separately; test: Cytotoxicity against human BEAS2B cells assessed as reduction in cell survival after 24 hrs by resazurin assay; format: cell-based; conditions: BEAS-2B
How it was run: (§1)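 Human A549 cells treated 24 h; BEAS 2B cells treated 6 h or 24 h. DMSO-treated cells served as negative control and Triton X-treated cells as positive control. Read-out was cell survival.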

For `CN1CCN(c2ccc3[nH]c(-c4ccc5[nH]c(-c6ccc(O)cc6)nc5c4)nc3c2)CC1` [HOECHST 33258], which IC50 is on record?
The IC50 was at least 31.2 µg/mL.

system: Nakaseomyces glabratus; test: Antifungal activity against Candida glabrata ATCC 2001 after 48 hrs by CLSI M27-A3 method; format: functional; conditions: CBS 138, 48 h

Which MIC does the source give for `C#CCOc1ccc(-c2nc3ccc(-c4nc5ccc(N6CCN(CCC)CC6)cc5[nH]4)cc3[nH]2)cc1` here?
The MIC was over 31.2 µg/mL.

With `CN1CCN(c2ccc3[nH]c(-c4ccc5[nH]c(-c6ccc(O)cc6)nc5c4)nc3c2)CC1` [HOECHST 33258] as the molecule, how does the MIC read?
Its MIC is 0.975 µg/mL (≈ 2.3 µM).

system: Candida albicans; test: Fungistatic activity against Candida albicans ATCC 64124 assessed as reduction in fungal population at MIC after 24 hrs by time kill assay; conditions: not given

With `CN1CCN(c2ccc3[nH]c(-c4ccc5[nH]c(-c6ccc(O)cc6)nc5c4)nc3c2)CC1` [HOECHST 33258] as the molecule, how does the Activity read?
Its Activity is 1 log10CFU.

system: Candida albicans; test: Antifungal activity against Candida albicans ATCC MYA-1237 after 48 hrs by CLSI M27-A3 method; format: functional; conditions: ATCC MYA-1237, 48 h

For `C#CCOc1ccc(-c2nc3ccc(-c4nc5ccc(N6CCN(CCC)CC6)cc5[nH]4)cc3[nH]2)cc1`, which MIC is on record?
The MIC was over 31.2 µg/mL.

Which MIC does the source give for `CN1CCN(c2ccc3[nH]c(-c4ccc5[nH]c(-c6ccc(O)cc6)nc5c4)nc3c2)CC1` [HOECHST 33258] here?
Its MIC is 3.9 µg/mL (≈ 9.19 µM).

system: A549; test: Cytotoxicity against human A549 cells assessed as reduction in cell survival after 24 hrs by resazurin assay; format: cell-based; conditions: A549, 24 h; how it was run: as §1

Which IC50 does the source give for `CN1CCN(c2ccc3[nH]c(-c4ccc5[nH]c(-c6ccc(O)cc6)nc5c4)nc3c2)CC1` [HOECHST 33258] here?
The IC50 was at least 31.2 µg/mL.

system: Pichia kudriavzevii; test: Antifungal activity against Candida krusei ATCC 6258 after 48 hrs by CLSI M27-A3 method; format: functional; conditions: ATCC 6258, 48 h

With `C#CCOc1ccc(-c2nc3ccc(-c4nc5ccc(N6CCN(CCC)CC6)cc5[nH]4)cc3[nH]2)cc1` as the molecule, how does the MIC read?
The MIC was 15.6 µg/mL (≈ 31.8 µM).

system: Candida albicans; test: Fungistatic activity against Candida albicans ATCC 64124 assessed as reduction in fungal population at MIC upto 24 hrs by time kill assay; format: functional, organism-based; conditions: not given

With `CN1CCN(c2ccc3[nH]c(-c4ccc5[nH]c(-c6ccc(O)cc6)nc5c4)nc3c2)CC1` [HOECHST 33258] as the molecule, how does the Activity read?
The Activity was “Active”.

system: Candida albicans; test: Antifungal activity against Candida albicans ATCC 10231 after 48 hrs by CLSI M27-A3 method; format: functional; conditions: ATCC 10231, 48 h

Which MIC does the source give for `C#CCOc1ccc(-c2nc3ccc(-c4nc5ccc(N6CCN(CCC)CC6)cc5[nH]4)cc3[nH]2)cc1` here?
The MIC was over 31.2 µg/mL.

system: Candida albicans; test: Induction of ROS production in Candida albicans ATCC 10231 at 1 to 2 times MIC after 1 hr by DCFH-DA probe based fluorescence microscopy; format: functional, organism-based; conditions: not given

With `CN1CCN(c2ccc3[nH]c(-c4ccc5[nH]c(-c6ccc(O)cc6)nc5c4)nc3c2)CC1` [HOECHST 33258] as the molecule, how does the Activity read?
Its Activity is “Active”.

system: Candida parapsilosis; test: Antifungal activity against Candida parapsilosis ATCC 22019 after 48 hrs by CLSI M27-A3 method; format: functional; conditions: Lodderomyces parapsilosis, ATCC 22019, 48 h

Which MIC does the source give for `C#CCOc1ccc(-c2nc3ccc(-c4nc5ccc(N6CCN(CCC)CC6)cc5[nH]4)cc3[nH]2)cc1` here?
Its MIC is over 31.2 µg/mL.

Which MIC does the source give for `CN1CCN(c2ccc3[nH]c(-c4ccc5[nH]c(-c6ccc(O)cc6)nc5c4)nc3c2)CC1` [HOECHST 33258] here?
Its MIC is 0.975 µg/mL (≈ 2.3 µM).

system: Candida albicans; test: Antifungal activity against Candida albicans ATCC MYA-2876 after 48 hrs by CLSI M27-A3 method; format: functional; conditions: ATCC MYA-2876, 48 h

Which MIC does the source give for `C#CCOc1ccc(-c2nc3ccc(-c4nc5ccc(N6CCN(CCC)CC6)cc5[nH]4)cc3[nH]2)cc1` here?
The MIC was over 31.2 µg/mL.

Which MIC does the source give for `CN1CCN(c2ccc3[nH]c(-c4ccc5[nH]c(-c6ccc(O)cc6)nc5c4)nc3c2)CC1` [HOECHST 33258] here?
The MIC was 7.8 µg/mL (≈ 18.4 µM).

system: not listed separately; test: Cytotoxicity against human BEAS2B cells assessed as reduction in cell survival after 6 hrs by resazurin assay; format: cell-based; conditions: beas-2b; how it was run: as §1

For `CN1CCN(c2ccc3[nH]c(-c4ccc5[nH]c(-c6ccc(O)cc6)nc5c4)nc3c2)CC1` [HOECHST 33258], which Activity is on record?
Its Activity is “Non-toxic”.

system: Aspergillus flavus; test: Antifungal activity against Aspergillus flavus ATCC MYA-3631 after 48 hrs by CLSI M38-A2 method; format: functional; conditions: ATCC MYA-3631, 48 h

For `C#CCOc1ccc(-c2nc3ccc(-c4nc5ccc(N6CCN(CCC)CC6)cc5[nH]4)cc3[nH]2)cc1`, which MIC is on record?
Its MIC is over 31.2 µg/mL.

Which MIC does the source give for `CN1CCN(c2ccc3[nH]c(-c4ccc5[nH]c(-c6ccc(O)cc6)nc5c4)nc3c2)CC1` [HOECHST 33258] here?
Its MIC is 31.2 µg/mL (≈ 73.5 µM).

system: Candida albicans; test: Antifungal activity against Candida albicans ATCC MYA-2310 after 48 hrs by CLSI M27-A3 method; format: functional; conditions: ATCC MYA-2310, 48 h

With `C#CCOc1ccc(-c2nc3ccc(-c4nc5ccc(N6CCN(CCC)CC6)cc5[nH]4)cc3[nH]2)cc1` as the molecule, how does the MIC read?
Its MIC is over 31.2 µg/mL.

With `CN1CCN(c2ccc3[nH]c(-c4ccc5[nH]c(-c6ccc(O)cc6)nc5c4)nc3c2)CC1` [HOECHST 33258] as the molecule, how does the MIC read?
Its MIC is 3.9 µg/mL (≈ 9.19 µM).

system: Candida albicans; test: Antifungal activity against Candida albicans ATCC MYA-1003 after 48 hrs by CLSI M27-A3 method; format: functional; conditions: ATCC MYA-1003, 48 h

For `C#CCOc1ccc(-c2nc3ccc(-c4nc5ccc(N6CCN(CCC)CC6)cc5[nH]4)cc3[nH]2)cc1`, which MIC is on record?
The MIC was over 31.2 µg/mL.

Which MIC does the source give for `CN1CCN(c2ccc3[nH]c(-c4ccc5[nH]c(-c6ccc(O)cc6)nc5c4)nc3c2)CC1` [HOECHST 33258] here?
The MIC was 7.8 µg/mL (≈ 18.4 µM).

system: Candida albicans; test: Fungicidal activity against Candida albicans ATCC 64124 assessed as reduction in fungal population at 2 times MIC after 24 to 48 hrs by time kill assay; format: functional; conditions: not given

For `CN1CCN(c2ccc3[nH]c(-c4ccc5[nH]c(-c6ccc(O)cc6)nc5c4)nc3c2)CC1` [HOECHST 33258], which Activity is on record?
The Activity was 5 log10CFU.

system: Candida albicans; test: Antifungal activity against Candida albicans ATCC 64124 after 48 hrs by CLSI M27-A3 method; format: functional; conditions: ATCC 64124, 48 h

Which MIC does the source give for `C#CCOc1ccc(-c2nc3ccc(-c4nc5ccc(N6CCN(CCC)CC6)cc5[nH]4)cc3[nH]2)cc1` here?
The MIC was over 31.2 µg/mL.

system: Aspergillus terreus; test: Antifungal activity against Aspergillus terreus ATCC MYA3633 after 48 hrs by CLSI M38-A2 method; format: functional; conditions: ATCC MYA3633, 48 h

For `C#CCOc1ccc(-c2nc3ccc(-c4nc5ccc(N6CCN(CCC)CC6)cc5[nH]4)cc3[nH]2)cc1`, which MIC is on record?
Its MIC is over 31.2 µg/mL.
